Results taken from paper PMC8081235 (Biochemistry, 2020).
Positions count from the first letter of the chain named. Read-outs that look alike come from different tables or passages of the source. Blank lines part the entries; values can stand above or below the molecule they belong to.

Assays:
PLC-γ1 (D1165H) [1] = target: T1, PLC-γ1 (D1165H) (Rattus norvegicus, UniProt P10686, D1165H); test: IC50 measurement with XY-69 in liposomes; assay type: biochemical; details: for inhibition of PLC-γ1: statement in conclusions, relative to ATP
T1 sequence (P10686 1-1290 D1165H): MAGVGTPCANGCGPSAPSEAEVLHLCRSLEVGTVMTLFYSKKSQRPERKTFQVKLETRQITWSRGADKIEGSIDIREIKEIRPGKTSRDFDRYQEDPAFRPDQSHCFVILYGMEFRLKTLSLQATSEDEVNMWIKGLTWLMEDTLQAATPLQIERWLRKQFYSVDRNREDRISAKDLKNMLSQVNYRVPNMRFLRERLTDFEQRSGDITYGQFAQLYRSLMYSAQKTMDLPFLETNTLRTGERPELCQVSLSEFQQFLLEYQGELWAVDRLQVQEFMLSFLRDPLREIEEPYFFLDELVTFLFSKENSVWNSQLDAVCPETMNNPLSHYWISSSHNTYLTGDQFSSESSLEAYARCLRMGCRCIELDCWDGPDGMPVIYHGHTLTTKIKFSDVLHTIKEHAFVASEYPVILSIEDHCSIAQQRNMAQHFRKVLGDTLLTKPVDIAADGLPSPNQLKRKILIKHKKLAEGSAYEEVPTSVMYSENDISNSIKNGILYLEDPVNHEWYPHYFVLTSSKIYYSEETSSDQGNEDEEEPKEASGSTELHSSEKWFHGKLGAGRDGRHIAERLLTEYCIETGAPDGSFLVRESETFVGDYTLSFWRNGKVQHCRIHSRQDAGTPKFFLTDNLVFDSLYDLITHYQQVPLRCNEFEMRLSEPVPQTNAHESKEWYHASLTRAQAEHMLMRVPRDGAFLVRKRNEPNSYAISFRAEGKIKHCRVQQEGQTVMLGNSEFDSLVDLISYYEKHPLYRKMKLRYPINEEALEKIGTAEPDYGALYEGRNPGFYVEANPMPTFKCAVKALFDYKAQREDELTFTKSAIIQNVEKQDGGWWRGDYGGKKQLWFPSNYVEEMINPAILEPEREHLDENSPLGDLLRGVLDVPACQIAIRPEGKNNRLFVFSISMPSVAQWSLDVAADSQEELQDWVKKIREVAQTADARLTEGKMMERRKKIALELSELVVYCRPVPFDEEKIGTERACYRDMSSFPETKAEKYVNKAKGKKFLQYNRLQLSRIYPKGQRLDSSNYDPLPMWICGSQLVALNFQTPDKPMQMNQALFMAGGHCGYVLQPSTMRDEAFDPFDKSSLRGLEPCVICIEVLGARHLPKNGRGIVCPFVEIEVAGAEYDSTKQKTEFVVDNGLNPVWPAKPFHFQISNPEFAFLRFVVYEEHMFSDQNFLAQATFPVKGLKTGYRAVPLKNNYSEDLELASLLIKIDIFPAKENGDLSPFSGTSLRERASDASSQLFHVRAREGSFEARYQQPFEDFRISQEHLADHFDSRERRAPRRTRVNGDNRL

[2] = stated without experiment or reference; cited from earlier work
PLCs = details: purified enzymes and intact cells; pan-inhibitors ref 24; cited from earlier work
PLC-γ1 (D1165H) [3] = target: T1, PLC-γ1 (D1165H); test: Pilot high-throughput screen of LOPAC1280 with XY-69 in liposomes; assay type: biochemical
Summary of the method: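 Screening was run in duplicate in 384-well format with test compounds at 10 μM. Purified PLC-γ1 (D1165H), 1 nM final, was preincubated 15 min at room temperature, then liposomes were added (final PE 220 μM, PIP₂ 20 μM, XY-69 0.5 μM). After 1 h the reaction was quenched with EGTA, pH 10.3, and read 30 min later (ex 485/em 520 nm). Full-inhibition controls were EGTA 10 mM and aurintricarboxylic acid 50 μM.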

wild-type PLC-γ1 [4] = target: T2, wild-type PLC-γ1 (Rattus norvegicus, UniProt P10686); test: Isothermal titration calorimetry; assay type: binding; details: ITC, 25 °C
T2 sequence (P10686 2-1290): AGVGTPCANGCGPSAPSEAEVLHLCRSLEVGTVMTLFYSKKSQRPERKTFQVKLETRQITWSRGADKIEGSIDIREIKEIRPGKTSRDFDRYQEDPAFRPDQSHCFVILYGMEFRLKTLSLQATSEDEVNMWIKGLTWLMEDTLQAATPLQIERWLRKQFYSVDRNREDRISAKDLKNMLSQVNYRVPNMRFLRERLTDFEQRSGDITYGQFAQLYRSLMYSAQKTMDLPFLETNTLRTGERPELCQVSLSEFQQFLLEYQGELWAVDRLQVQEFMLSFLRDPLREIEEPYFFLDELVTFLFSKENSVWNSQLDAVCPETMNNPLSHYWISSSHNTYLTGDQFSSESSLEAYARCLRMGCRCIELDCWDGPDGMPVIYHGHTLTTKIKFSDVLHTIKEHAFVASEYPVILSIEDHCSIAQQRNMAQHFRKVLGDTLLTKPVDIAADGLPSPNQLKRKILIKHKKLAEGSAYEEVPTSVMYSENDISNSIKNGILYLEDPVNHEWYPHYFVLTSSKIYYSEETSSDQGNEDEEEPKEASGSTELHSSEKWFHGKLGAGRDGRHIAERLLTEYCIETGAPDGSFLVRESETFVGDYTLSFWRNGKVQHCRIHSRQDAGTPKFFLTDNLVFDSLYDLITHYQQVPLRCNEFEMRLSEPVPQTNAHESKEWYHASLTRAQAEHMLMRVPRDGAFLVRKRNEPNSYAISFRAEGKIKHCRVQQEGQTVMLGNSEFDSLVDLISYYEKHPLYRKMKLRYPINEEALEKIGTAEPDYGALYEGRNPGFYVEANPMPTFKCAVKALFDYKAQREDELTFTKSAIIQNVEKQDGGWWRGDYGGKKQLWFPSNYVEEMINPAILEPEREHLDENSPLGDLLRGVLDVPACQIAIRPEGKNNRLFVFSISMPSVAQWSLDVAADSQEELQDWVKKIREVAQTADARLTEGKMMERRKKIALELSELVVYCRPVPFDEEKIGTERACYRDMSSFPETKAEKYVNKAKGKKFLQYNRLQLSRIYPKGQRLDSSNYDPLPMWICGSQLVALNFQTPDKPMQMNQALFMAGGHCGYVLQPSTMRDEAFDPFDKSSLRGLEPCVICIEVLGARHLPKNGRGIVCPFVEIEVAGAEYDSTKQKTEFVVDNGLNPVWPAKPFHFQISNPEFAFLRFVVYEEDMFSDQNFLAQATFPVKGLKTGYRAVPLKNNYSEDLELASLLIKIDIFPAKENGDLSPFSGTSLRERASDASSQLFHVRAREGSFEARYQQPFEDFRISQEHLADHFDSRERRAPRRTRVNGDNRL

wild-type PLC-γ1 [5] = target: T3, wild-type PLC-γ1 (Rattus norvegicus, UniProt P10686)
T3 sequence (P10686 1-1290): T1 sequence (P10686 1-1290 D1165H) with H1165D

PLC-β4 = details: high concentration (1 mM) ref 39; cited from earlier work
Solubility = assay type: physicochemical
PLC-β2 = details: purified PLC ref 7; cited from earlier work
PLC-γ1 = details: purified PLC ref 7; cited from earlier work
PLC-δ1 = details: purified PLC ref 7; cited from earlier work
[6] = XY-69 0.5 μM, PIP2 20 μM in liposomes

Structure (SMILES): Nc1ncnc2c1ncn2[C@@H]1O[C@H](COP(=O)(O)OP(=O)(O)OP(=O)(O)O)[C@@H](O)[C@H]1O [ATP, adenosine triphosphate]
- Kd (wild-type PLC-γ1 [4]): 2.6 µM
- reduction of Vmax (wild-type PLC-γ1 [5]; 5 μM ATP present): 4.1 fold
- change of KM (wild-type PLC-γ1 [5]; 1.5 and 5 μM ATP present): essentially unchanged
- IC50 (PLC-γ1 (D1165H) [1]): 0.19 µM
- cell permeability [2]: not cell permeable
- inhibition (PLC-β4): inhibit

Structure (SMILES): COc1ccc2c(c1)CC[C@@H]1[C@@H]2CC[C@]2(C)[C@@H](NCCCCCCN3C(=O)C=CC3=O)CC[C@@H]12 [Hit U73122]
- inhibition of phospholipase activity (PLC-β2): does not inhibit
- inhibition of phospholipase activity (PLC-γ1): does not inhibit
- inhibition of phospholipase activity (PLC-δ1): does not inhibit
- flagged as inhibitor in pilot screen (PLC-γ1 (D1165H) [3]; LOPAC1280 at 10 μM): not flagged as an inhibitor

Structure (SMILES): Nc1ncnc2c1ncn2[C@@H]1O[C@H](COP(=O)(O)O)[C@@H](O)[C@H]1O [AMP]
- inhibition of PLC-γ1 (PLC-γ1 (D1165H) [1]): less or no inhibition

Structure (SMILES): O=C(O)CN(CCOCCOCCN(CC(=O)O)CC(=O)O)CC(=O)O [EGTA]
- inhibition by control in pilot screen (PLC-γ1 (D1165H) [3]; 10 mM, chelates Ca2+ cofactor): Full inhibition

Further lines, with some results ahead:

- IC50 (PLC-γ1 (D1165H) [1]; [6]): 4.3 µM
- inhibition of PLC-γ1 (PLC-γ1 (D1165H) [1]): less or no inhibition
Structure (SMILES): Nc1ncnc2c1ncn2[C@@H]1O[C@H](COP(=O)(O)OP(=O)(O)O)[C@@H](O)[C@H]1O [ADP]

- inhibition by control in pilot screen (PLC-γ1 (D1165H) [3]; 50 μM): Full inhibition
Structure (SMILES): O=C(O)C1=CC(=C(c2ccc(O)c(C(=O)O)c2)c2ccc(O)c(C(=O)O)c2)C=CC1=O [ATA, aurintricarboxylic acid]
- cell permeability [2]: not cell permeable
- direct inhibition of PLCs (PLCs): direct inhibitors

- solubility in aqueous buffer (Solubility): poor solubility
Structure (SMILES): O=C1Nc2cc(Br)ccc2/C1=C1/Nc2ccccc2/C1=N\O [Hit-1, 6-bromoindirubin-3′-oxime]
- cell permeability [2]: cell permeable

- IC50 (PLC-γ1 (D1165H) [1]; [6]): 12.7 µM
Structure (SMILES): Nc1nc2c(ncn2[C@@H]2O[C@H](COP(=O)(O)OP(=O)(O)OP(=O)(O)O)[C@@H](O)[C@H]2O)c(=O)[nH]1 [GTP]
